Assay results from PubChem BioAssay.
The source made the active and inactive calls.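 How the source made its calls, unless noted: active means visually confirmed hit in the image check and inhibition above 20%; inconclusive means visually confirmed hit but inhibition not above 20%; inactive means no visual hit in the image check.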

Tests used:
[1] = inhibitors of TNFa-induced NFkB p65 translocation, primary screen, imaging, HUVEC, MLSMR starter and 10KST1 sets (AID 438;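 active means inhibition above 20% together with a positive visual image hit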;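 further: compound added about 3h40 before a 20 min TNFalpha stimulation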;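 on inhibition: signal is the nuclear over cytoplasmic p65 intensity ratio per well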); conditions: HUVEC TNFa-induced p65 nuclear translocation; cell count: measured here: nuclei count (cytotoxicity indicator), at 2.08 µM; inhibition: at 2 µM, stronger effect = higher value, 0% TNFa-plus-vehicle, 100% no-TNFa wells
[2] = reduction of polyQ htt aggregates in cells – imaging, exon1htt(103Q)mCFP cells, high-content imaging, primary screen (AID 483;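 active means visual image review flags a hit and inhibition of aggregation exceeds 20%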;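 further: compound exposure lasted 3 days before fixation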;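 on nuclei count: percent of the per-plate median nuclei count of sample wells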); conditions: exon1htt(103Q)mCFP cell line, aggregate imaging, at 2 µM; inhibition of aggregation: stronger effect = higher value; nuclei count: measured here: cell count, toxicity
[3] = endothelial E-selectin expression blockers – imaging, HUVEC, immunofluorescence, MLSMR starter and 10KST1 sets, primary screen (AID 487); conditions: HUVEC TNFalpha-induced E-selectin immunofluorescence imaging, at 2 µM; inhibition: stronger effect = higher value; nuclei count: measured here: cell number, toxicity;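 on inhibition: signal is fraction of cell area covered by stained E-selectin grains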;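 on nuclei count: 100% = median nuclei count of all wells on the same plate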
[4] = target: Voltage-gated potassium channel subunit beta-2 (Rattus norvegicus) (UniProt P62483); assay: inhibitors of rat Kvbeta2 reductase activity – biochemical, NADPH fluorescence, primary screen (AID 622;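 active means fluorescence slope higher than the sample average by over 3 SD, cut at about -0.22 in these data, passing the limit was not always enough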;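 further: slope of raw intensity against log time taken from 70 to 1610 s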); conditions: recombinant KvBeta, 4-cyanobenzaldehyde reduction, at 10 µM, stronger effect = higher value
Voltage-gated potassium channel subunit beta-2 (Rattus norvegicus), sequence (P62483 whole entry, looked up): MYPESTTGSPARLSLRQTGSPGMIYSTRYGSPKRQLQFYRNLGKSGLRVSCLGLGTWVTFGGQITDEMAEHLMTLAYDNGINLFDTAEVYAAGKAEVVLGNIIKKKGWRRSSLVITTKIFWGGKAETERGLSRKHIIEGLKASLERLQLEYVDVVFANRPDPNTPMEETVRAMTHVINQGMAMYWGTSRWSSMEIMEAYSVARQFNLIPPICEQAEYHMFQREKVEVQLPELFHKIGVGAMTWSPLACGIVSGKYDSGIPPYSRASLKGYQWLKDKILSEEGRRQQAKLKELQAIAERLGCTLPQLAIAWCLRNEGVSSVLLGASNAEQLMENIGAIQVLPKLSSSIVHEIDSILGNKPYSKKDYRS

[5] = target: Voltage-gated potassium channel subunit beta-2 (Rattus norvegicus) (UniProt P62483); assay: enhancers of rat Kvbeta2 NADPH turnover – biochemical, NADPH fluorescence, primary screen (AID 623;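 active means NADPH fluorescence slope more negative than the mean of all samples by about 3 SD, 99.7% confidence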;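 further: fluorescence intensity change per second fitted from 20 to 320 s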); conditions: Recombinant KvBeta, NADPH fluorescence decrease slope, 10 min; at 10 µM; stronger effect = lower value
[6] = target: Muscarinic acetylcholine receptor M4 (Homo sapiens) (UniProt P08173); assay: M4-linked GIRK flux change, two-sided – cell-based, HEK293 M4/GIRK, thallium flux, BTC-AM, M4 allosteric agonist project, primary screen (AID 625;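 active means fluorescence slope after compound addition differing from the mean of all tested samples at 99.7% confidence, mostly higher but some lower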;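 further: thallium influx through GIRK channels coupled to M4 in HEK293 cells with BTC-AM dye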); conditions: at 10 µM, actives lie on both sides
Muscarinic acetylcholine receptor M4 (Homo sapiens), sequence (P08173 whole entry, looked up): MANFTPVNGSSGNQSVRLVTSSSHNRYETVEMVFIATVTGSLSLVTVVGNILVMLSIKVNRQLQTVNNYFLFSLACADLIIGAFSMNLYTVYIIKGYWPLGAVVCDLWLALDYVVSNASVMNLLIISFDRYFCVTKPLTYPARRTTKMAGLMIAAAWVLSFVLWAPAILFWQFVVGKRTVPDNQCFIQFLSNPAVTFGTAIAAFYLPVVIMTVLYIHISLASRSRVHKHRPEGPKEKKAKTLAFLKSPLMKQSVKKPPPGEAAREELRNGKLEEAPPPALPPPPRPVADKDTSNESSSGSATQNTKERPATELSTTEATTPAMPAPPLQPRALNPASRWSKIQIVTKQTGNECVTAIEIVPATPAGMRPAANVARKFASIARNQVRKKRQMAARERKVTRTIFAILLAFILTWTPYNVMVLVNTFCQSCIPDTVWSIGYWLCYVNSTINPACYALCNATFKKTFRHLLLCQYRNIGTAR
How it was run: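 Assay system: HEK293 cells with M4 receptor and GIRK channels / Controls: carbachol and DMSO controls / Schedule: 1 h dye loading, 2 min kinetic read / Technique: kinetic fluorescence with BTC-AM dye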

[7] = blockers of RIG-like receptor reporter activation – cell-based, Sendai virus stimulus, luciferase, 10K MLSCN set, TLR/RLR signaling modifier project, primary screen (AID 602276;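 active means inhibition at or above 50% at 10 µM; inactive means inhibition below 50%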;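 further: firefly luciferase from ISG56 promoter only with Renilla not read in this screen; 0% = Sendai virus plus DMSO and 100% = medium plus DMSO without virus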); conditions: HEK293 RL24 IRF3 luciferase reporter, at 10 µM, stronger effect = higher value
[8] = TLR3 IRF3 reporter activation blockers – cell-based, poly I:C stimulus, luciferase, 10K MLSCN set, primary screen (AID 602277;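 active means inhibition of the reporter signal at or above 50%; inactive means inhibition below 50%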); conditions: HEK293-TLR3 RL24 IRF3 luciferase reporter, at 10 µM, stronger effect = higher value

| SMILES | cell count [1] | inhibition [1] | inhibition of aggregation [2] | nuclei count [2] | inhibition [3] | nuclei count [3] | fluorescence slope [4] | NADPH fluorescence slope [5] | fluorescence slope [6] | inhibition [7] | inhibition [8] |
| --- | --- | --- | --- | --- | --- | --- | --- | --- | --- | --- | --- |
| Cc1n[nH]c(C)c1S(=O)(=O)Nc1ccc2c(c1)OCCO2 | 328 | 8.9% (inactive) | 29.5% (inactive) | 91.5% | 10.4% (inactive) | 84.4% | -0.469 (inactive) | 4.4e-05 (inactive) | 0.0057 (inactive) | 26.7% (inactive) | 33.7% (inactive) |
| c1nnc(NC2=NCCCCC2)s1 | 630 | -18.3% (inactive) | 0.1% (inactive) | 105% | 33.9% (inactive) | 124% | -0.346 (inactive) | -1.1e-05 (inactive) | 0.00597 (inactive) | -16.9% (inactive) | -29.4% (inactive) |
| CC1=C(C#N)C(c2ccc3ncccc3c2)C(C#N)=C(C)N1 | 641 | 1.7% (inactive) | -43.5% (inactive) | 130% | -66.3% (inactive) | 110% | -0.44 (inactive) | 1.3e-05 (inactive) | 0.0045 (inactive) | 5.74% (inactive) | 5.72% (inactive) |
| O=C(CN1C(=O)c2cccc3cccc1c23)NCC1CCCO1 (stereo not drawn) | 356 | 20.1% (inactive) | 13.2% (inactive) | 79.5% | -58% (inactive) | 102% | -0.433 (inactive) | -4.9e-05 (inactive) | 0.00404 (inactive) | -5.13% (inactive) | -11.1% (inactive) |
| COc1ccc(CN2C(=O)C(O)(CC(=O)c3c(C)n[nH]c3C)c3ccccc32)cc1OC (stereo not drawn) | 264 | -12.6% (inactive) | -2.3% (inactive) | 92.8% | -27.7% (inactive) | 97.3% | -0.481 (inactive) | -4.5e-05 (inactive) | 0.00507 (inactive) | 15.2% (inactive) | 9.8% (inactive) |
| O=c1c2ccccc2cnn1-c1nc2ccccc2s1 | 480 | -1% (inactive) | -5.1% (inactive) | 98.1% | -33.8% (inactive) | 117% | -0.133 (inactive) | -1.6e-05 (inactive) | 0.00555 (inactive) | 20.5% (inactive) | 93.6% (active) |
| CC(C(=O)N1CCOCC1)N1c2cccc3cccc(c23)S1(=O)=O (stereo not drawn) | 341 | -13.3% (inactive) | 8.6% (inactive) | 109% | -31.4% (inactive) | 102% | -0.548 (inactive) | -2.9e-05 (inactive) | 0.00313 (inactive) | 17.3% (inactive) | 20.6% (inactive) |
| Cc1ccccc1CN1CCN(CC(=O)NCc2ccco2)C1=O | 395 | -1.7% (inactive) | -11.1% (inactive) | 97.3% | -7.2% (inactive) | 109% | -0.511 (inactive) | -0.000109 (inactive) | 0.00663 (inactive) | 23.3% (inactive) | 22.7% (inactive) |
| O=C(N1CCCCCC1)N1CCN(S(=O)(=O)N2CCCCC2)CC1 | 323 | -2.2% (inactive) | 9.2% (inactive) | 106% | -33.5% (inactive) | 126% | -0.579 (inactive) | -4.8e-05 (inactive) | 0.00553 (inactive) | 24% (inactive) | 12.9% (inactive) |
| COc1cccc(CC(NC(C)=O)C(=O)NC2CCN(c3c4c(nc5ncnn35)CCC4)CC2)c1 (stereo not drawn) | 767 | -6.8% (inactive) | -4.2% (inactive) | 114% | -37.8% (inactive) | 140% | -0.464 (inactive) | -5.8e-05 (inactive) | 0.00506 (inactive) | 17.1% (inactive) | 22.9% (inactive) |
| CCCCc1c(O)nc(SCC(=O)c2ccccc2)[nH]c1=O | 375 | 1.7% (inactive) | 10.7% (inactive) | 90.4% | 21.3% (inactive) | 95.1% | -0.561 (inactive) | -8.5e-05 (inactive) | 0.00359 (inactive) | 14.2% (inactive) | 11.2% (inactive) |
| COc1cccc(N2CCN(Cc3nc(N)nc(Nc4ccccc4OC)n3)CC2)c1 | 495 | 2.9% (inactive) | -8.8% (inactive) | 97.2% | 2.5% (inactive) | 104% | -0.562 (inactive) | -3.3e-05 (inactive) | 0.00593 (inactive) | 19% (inactive) | 17.2% (inactive) |
| Cc1coc(NC(=O)CSc2nc(-c3ccncc3)cc(C(F)(F)F)c2C#N)n1 | 740 | -7.9% (inactive) | 16.1% (inactive) | 86.8% | -29.3% (inactive) | 115% | -0.471 (inactive) | -2.9e-05 (inactive) | 0.00557 (inactive) | 5.59% (inactive) | 8.54% (inactive) |
| COc1ccc(-c2noc(COc3ccc4ccccc4c3Br)n2)cc1OC | 565 | 14.8% (inactive) | -29.8% (inactive) | 109% | 8.2% (inactive) | 104% | -0.564 (inactive) | -3e-05 (inactive) | 0.00985 (inactive) | -38.1% (inactive) | -45.2% (inactive) |
| CCCn1c2ccccc2c2nnc(SCC(=O)OCC)nc21 | 412 | -1.5% (inactive) | -3% (inactive) | 124% | 14.6% (inactive) | 104% | -0.536 (inactive) | -7.3e-05 (inactive) | 0.00386 (inactive) | 17.9% (inactive) | 25% (inactive) |
| CSC1CCCCC1(O)CSc1nc2c(cc1C#N)CCCC2 (stereo not drawn) | 306 | -7.4% (inactive) | 9% (inactive) | 87% | -111% (inactive) | 78.9% | -0.411 (inactive) | 1e-05 (inactive) | 0.00633 (inactive) | 21.3% (inactive) | 13.8% (inactive) |
| CC(C)=CCSc1nnc(CCNC(=O)OC(C)(C)C)o1 | 391 | 14.5% (inactive) | 17.1% (inactive) | 90% | 22.3% (inactive) | 95.7% | -0.402 (inactive) | 8.7e-05 (inactive) | 0.00571 (inactive) | 9.62% (inactive) | 12.6% (inactive) |
| COc1ccccc1C1/C(=C(\O)c2c(C)nc3c(C)cccn23)C(=O)C(=O)N1CCCN(C)C (stereo not drawn) | 530 | -2.6% (inactive) | -6.8% (inactive) | 110% | 35.1% (inactive) | 121% | -0.298 (inactive) | -5.5e-05 (inactive) | 0.00521 (inactive) | 10.7% (inactive) | 20.7% (inactive) |
| C=CCSc1ncccc1C(=O)O | 709 | 6.9% (inactive) | -8.1% (inactive) | 108% | -36.4% (inactive) | 111% | -0.556 (inactive) | -6.2e-05 (inactive) | 0.00662 (inactive) | -12.7% (inactive) | -3.04% (inactive) |
| C=CCC(NCc1ccco1)c1ccc(OC)cc1OC (stereo not drawn) | 697 | 7.5% (inactive) | 4.4% (inactive) | 110% | -94.5% (inactive) | 108% | -0.597 (inactive) | 2.3e-05 (inactive) | 0.00584 (inactive) | 12.6% (inactive) | 18.9% (inactive) |
| CC(=O)c1cccc(NC(=O)N2CCCC2C(=O)NCc2ccc(C)cc2)c1 (stereo not drawn) | 537 | -4.9% (inactive) | 6.2% (inactive) | 102% | -6.3% (inactive) | 120% | -0.216 (inactive) | -5.5e-06 (inactive) | 0.00664 (inactive) | 14.1% (inactive) | 23.1% (inactive) |
| CC(C(=O)NCc1cccnc1)N1C(=O)c2ccccc2C1=O (stereo not drawn) | 783 | 5.5% (inactive) | 3.6% (inactive) | 105% | -39.6% (inactive) | 132% | -0.607 (inactive) | 1.7e-05 (inactive) | 0.00555 (inactive) | -0.398% (inactive) | 10.3% (inactive) |
| COc1ccc(-c2cc(C(F)F)n3ncc(C(=O)NCC4CCCO4)c3n2)cc1 (stereo not drawn) | 244 | 4.7% (inactive) | -15.8% (inactive) | 78.7% | -51% (inactive) | 108% | -0.000811 (active) | -2.9e-05 (inactive) | 0.00542 (inactive) | 20.7% (inactive) | 11.4% (inactive) |
| O=c1[nH]c2ccc(S(=O)(=O)N3CCN(C4CCCCC4)CC3)cc2[nH]c1=O | 264 | -7.8% (inactive) | -36.5% (inactive) | 90.7% | -52.5% (inactive) | 122% | -0.484 (inactive) | -0.000259 (inactive) | 0.00453 (inactive) | -0.0358% (inactive) | 6.71% (inactive) |
| C=C(C)CSc1nnc(-c2cccc(S(=O)(=O)N(C)C)c2)n1-c1cc(OC)ccc1OC | 712 | -12.2% (inactive) | 31.2% (active) | 123% | -12.6% (inactive) | 107% | -0.576 (inactive) | 4e-05 (inactive) | 0.00586 (inactive) | 18.8% (inactive) | 34.6% (inactive) |
| Cc1ccc(-c2nnc3ccc(SCC(=O)NCc4ccco4)nn23)cc1 | 421 | 0.7% (inactive) | 0.7% (inactive) | 117% | 17.1% (inactive) | 99.7% | -0.234 (inactive) | -7.9e-06 (inactive) | 0.00584 (inactive) | 4.93% (inactive) | 7.2% (inactive) |
| CCCCCCNC(=O)Cc1c(O)c2ccccc2[nH]c1=O | 342 | 3.2% (inactive) | -12.8% (inactive) | 122% | 20.8% (inactive) | 103% | -0.354 (inactive) | -5.1e-05 (inactive) | 0.0051 (inactive) | 9.96% (inactive) | 16.8% (inactive) |
| CC(C)c1ccc(-c2nc(N3CCCCC3)[nH]c(=O)c2C#N)cc1 | 459 | -4.5% (inactive) | -12% (inactive) | 102% | -48.9% (inactive) | 107% | -0.478 (inactive) | -3.9e-06 (inactive) | 0.00632 (inactive) | -5% (inactive) | -1.05% (inactive) |
